TAAR1 antagonist – human TAAR1 antagonism; Q96RJ0; CHO RD-HGA16 TAAR1, Fluo-8 calcium fluorescence, antagonist; inhibition, % at 3 µM; 360,000 compounds, 1.5% hits; AID 624466;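 active = inhibition above a per-plate cutoff, the mean inhibition of test compounds on that plate plus 3 SD, cut at about 49% in these data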
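test system = CHO RD-HGA16 cells bearing hTAAR1 | replication = singlicate | controls = DMSO-only wells and EC80 β-PEA-stimulated wells | reagent = EC80 β-phenethylamine stimulus | read-out basis = percent inhibition of PEA-evoked calcium signal, max/basal emission ratio | schedule = seeding 17-24 h prior, 75-min 37 °C, 30-min RT dye loading | signal = kinetic Fluo-8 calcium fluorescence measurement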
OXTR potentiate – potentiators of human oxytocin receptor. P30559. CHO-OTR cells, Fluo-8 calcium fluorescence, potentiator mode; 0% = oxytocin EC15, 100% = EC100. activation, % at 3 µM. 320,000 compounds, 0.061% hits;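 active = activation above that plate's cutoff, the mean activation of tested compounds plus 3 SD, cut at about 6.6% in these data, passing the limit was not always enough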
Target sequence (P30559 whole entry, looked up): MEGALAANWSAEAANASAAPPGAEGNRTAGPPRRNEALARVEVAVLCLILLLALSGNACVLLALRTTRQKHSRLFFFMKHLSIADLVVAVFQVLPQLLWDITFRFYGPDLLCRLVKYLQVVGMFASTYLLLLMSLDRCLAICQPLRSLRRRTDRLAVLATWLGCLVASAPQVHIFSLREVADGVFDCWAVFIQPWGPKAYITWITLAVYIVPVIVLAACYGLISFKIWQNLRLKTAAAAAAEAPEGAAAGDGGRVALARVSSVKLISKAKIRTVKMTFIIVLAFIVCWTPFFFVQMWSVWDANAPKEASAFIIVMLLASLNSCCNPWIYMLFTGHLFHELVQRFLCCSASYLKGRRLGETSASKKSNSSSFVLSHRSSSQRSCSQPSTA
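Assay system: CHO cell line stably expressing human OTR | Also added: Oxytocin at about EC15, sub-maximal agonist stimulus | Times: Compound 6 min at room temperature before oxytocin, 100 s read | Measured by: Fluo-8 intracellular calcium fluorescence, ex 470-495, em 515-575 nm | Controls: EC15 oxytocin alone as 0%, 75 nM oxytocin as 100%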
OXTR agonist – human OXTR agonism. CHO-OTR cells, Fluo-8 calcium fluorescence; normalized: DMSO 0%, oxytocin 100%. activation, % at 3 µM. 320,000 compounds, 0.32% hits;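 active = activation above the mean of all tested compounds plus 3 SD, cutoff set per screening run, cut at about 20% in these data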;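 note: peak over basal fluorescence ratio from a 100 s FLIPR kinetic read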
TAAR1 agonist – human TAAR1 agonism; activation, % at 3 µM; 360,000 compounds, 0.99% hits; CHO RD-HGA16 TAAR1, Fluo-8 calcium fluorescence; vehicle wells 0%, saturating PEA agonist 100%;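 active = activation above the mean activation of all test compounds in the run plus 3 SD, cut at about 38% in these data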
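Assay system – CHO-derived RD-HGA16 cells with stable Gα16 and human TAAR1 · Compound dosing – one-point dosing at 3 µM (nominal) · Incubation – 17-24 h seeding, 75 min 37 °C dye, 30 min RT · Measured by – kinetic Fluo-8 calcium fluorescence · Control set – DMSO vehicle as 0%, PEA at EC100 as 100% · Repeats – single well for each compound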
V1aR counter – activates human V1a receptor in oxytocin agonist counter-screen | activation, % at 3 µM | AID 2797 | P37288 | CHO-V1R cells, Fluo-8 calcium fluorescence, agonist mode; 0% DMSO, 100% 3 nM vasopressin | 320,000 compounds, 0.25% hits;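 active = activation above the mean activation of all tested compounds plus 3 SD, per screening run, cut at about 20% in these data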;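 note: signal is peak over basal fluorescence ratio across a 100 second FLIPR read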
Hits are given with their value; 0 = inactive; - = not tested or not shown. Rows were chosen to be rich in hits. Some 2.3% of all compounds tested hit in one or more screens of this group.

SMILES	TAAR1 antagonist	OXTR potentiate	OXTR agonist	TAAR1 agonist	V1aR counter
C[C@H](CCC(=O)OCc1cn(CC(=O)c2ccc(O)cc2)nn1)C1CC[C@H]2[C@@H]3CC[C@@H]4C[C@H](O)CC[C@]4(C)[C@H]3C[C@H](O)[C@]12C (some centres undefined)	53	-	-	0	-
CCOc1ccc2ncc(S(=O)(=O)c3ccccc3)c(N3CCN(c4ccccc4)CC3)c2c1	0	0	0	0	0
COC1OC(COCc2ccccc2)C2OC(C)(C)OC2C1O (centres undefined)	0	-	-	0	-
CC(C)(C)c1ccc(C(=O)Nc2cccc(-n3cnnn3)c2)cc1	58.0	0	0	0	0
CCOc1ccc(-c2nc(CSCC(=O)N3CCN(c4cccc(OC)c4)CC3)c(C)o2)cc1	51	0	0	0	0
COc1ccc(CC(N)c2csc(NC(=O)NCCc3ccccc3)n2)cc1 (centres undefined)	0	-	-	38	-
COc1ccc(NC(=O)C[C@@H]2C(=O)N(c3ccc(OC)cc3)CC2(C)C)cc1	0	-	-	0	-
O=C(CSc1nnnn1-c1cccc2c1CCCC2)N1CCCCC1	0	0	0	45.1	0
CCN(Cc1ccccc1)C(=O)c1cc2c(=O)oc3ccc(C)cc3c2s1	83	0	0	0	0
COc1ccc(S(=O)(=O)Nc2cc(Sc3ncn[nH]3)c(O)c3ccccc23)cc1	0	-	-	43	-
CCOC(=O)c1[nH]c(C)c(C(=O)N2CCN(c3ccc(OC)cc3)CC2)c1C	0	0	0	0	0
CC1CCCC(NC(=O)CCNC(=O)c2ccc([N+](=O)[O-])cc2)C1C (centres undefined)	0	0	0	0	0
CS(=O)(=O)N(CC(=O)N1CCc2ccccc2C1)c1cccc(F)c1	0	0	0	0	0
CC(=O)c1cccc(NC(=O)c2ccoc2C)c1	0	0	0	0	0
COc1ccc(C(O)c2nc(-c3cc4ccccc4o3)cs2)cc1 (centres undefined)	49	-	-	0	-
COc1cc(C(=O)NNC(=S)NC(=O)/C=C/c2ccccc2)cc(OC)c1OC	0	0	0	39	0
Nc1nc(Nc2cccc(F)c2)nc(NCCO)c1[N+](=O)[O-]	0	12.2	0	0	0
CC1(C)c2[nH]c3ccccc3c2C[C@@H]2C(=O)N(Cc3ccccc3Cl)C(=O)N21	49.1	0	0	0	0
COc1ccc(-n2ncc3c2CC(C)(C)CC3NC(=O)c2c(C)cc(=O)oc2C)cc1 (centres undefined)	0	0	0	0	0
Cc1nc(Nc2ccccc2)sc1-c1ccccc1	0	0	0	0	0
O=C(NCCCc1ccccc1)c1ccccc1	0	0	0	0	0
Cc1cc(F)ccc1-c1cc(C(=O)NCc2ccc(C(F)(F)F)cc2)[nH]n1	70.5	-	-	55.5	-
C=CCn1c(SCC(=O)N2CCOCC2)nc2ccccc2c1=O	0	0	0	0	0
COC(=O)C1CCN(C(=O)c2cc(-c3ccc(Cl)s3)nc3ccccc23)CC1	57	0	0	0	0
CCN(C[C@H]1N[C@@](CC)(C(=O)OC)[C@H]2C(=O)N(Cc3ccccc3)C(=O)[C@@H]12)C(=O)c1ccc(C(C)(C)C)cc1	54	0	0	0	0
SMILES	TAAR1 antagonist	OXTR potentiate	OXTR agonist	TAAR1 agonist	V1aR counter
CCCNC(=O)c1cc2c(c(-c3cccc(-c4ccc(F)cc4)c3)n1)[C@@H](CCO)N(S(=O)C(C)(C)C)C2 (some centres undefined)	49	-	-	0	-
CN1C[C@@H]2[C@@H]3C(=O)N(Cc4ccccc4)C(=O)[C@@H]3[C@](Cc3ccccc3)(C1=O)N2C(=O)c1ccc(C(C)(C)C)cc1	0	-	-	42	-
COc1cccc(C(=O)/C=C/Nc2ccc(S(=O)(=O)Nc3ccc(C(C)=O)cc3)cc2)c1	0	0	0	0	0
Cc1cc(Cl)c(OCCCNCc2ccccc2)c(Br)c1	0	0	0	44	0
CC1CCN(C(=O)c2ccc(NS(=O)(=O)c3ccccc3)cc2)CC1	0	0	0	0	0
COc1ccc(N2CCN(C(=O)c3ccc(Cl)c(S(=O)(=O)N4CCOCC4)c3)CC2)cc1	0	-	-	0	-
O=C(COc1ccccc1)Nc1cccc(-c2nc3ccccc3[nH]2)c1	49	0	0	0	0
Cc1ccc(-c2csc(NC(=O)C3=NN(c4ccccc4)C(=O)CC3)n2)cc1	52	0	0	0	0
CCOC(=O)[C@]12CCC=C1N(Cc1ccc3c(c1)OCO3)C(=O)[C@H](CC(=O)NCc1cccc(C(F)(F)F)c1)C2	0	-	-	0	-
C[C@@H]1NS(=O)(=O)[C@H]2C[C@@H]3C=C[C@]2(O3)[C@H]1OC(=O)c1ccc(C(C)(C)C)cc1	0	0	0	0	0
CN(C)c1ccc(Sc2ccc3nc(N)nc(N)c3c2)cc1	0	-	-	44.2	-
CC(C)(C)OC(=O)N1CCCC(C(=O)Nc2cccc(C(=O)NCCCCc3ccccc3)c2)C1 (centres undefined)	56	-	-	0	-
O=C(CNC(=O)c1cccc(Cl)c1)NCC(c1cccs1)N1CCOCC1 (centres undefined)	0	0	0	0	0
O=C(O)c1ccc(S(=O)(=O)NC2CCCCCC2)cc1	0	0	0	0	0
Cc1cc(=O)oc(C)c1C(=O)NCC1COc2ccccc2O1 (centres undefined)	0	0	0	40	0
Cc1c(C=NCCOCc2ccccc2)cnn1C	0	0	0	42	0
COC(=O)c1ccccc1S(=O)(=O)N(Cc1ccco1)Cc1cc2cc(OC)ccc2[nH]c1=O	0	0	0	0	0
O=C(Nc1ccc2c(c1)CCCN2C(=O)c1ccccc1)c1ccccc1	57.7	0	0	0	0
C[C@@H]1CN([C@H](C)CO)C(=O)c2ccccc2-c2ccccc2CO[C@@H]1CN(C)C(=O)Nc1ccccc1	0	-	-	0	-
COC(=O)c1cccc(NC(=O)CCSc2ccc(Cl)cc2)c1C	91.3	0	0	77.4	0
O=[N+]([O-])c1ccc(N2CCN(Cc3ccccc3)CC2)s1	0	0	0	0	0
COc1cccc(C#Cc2ccc3c(c2)O[C@@H](CN(C)C(=O)c2ccccn2)[C@@H](C)CN([C@H](C)CO)S3(=O)=O)c1	49.5	-	-	0	-
COc1ccccc1CCNC(=O)c1ccoc1C	0	0	0	40	0
CCOC(=O)C1CCN(C(=O)c2cccc(S(=O)(=O)N(C)C3CCCCC3)c2)CC1	0	0	0	0	0

Screening data as filed in PubChem.
